Assay [1] concerns the target recombinant human survivin (Homo sapiens, UniProt O15392). Kind of assay: Saturation binding assay of peptides to recombinant survivin protein. As to conditions: QCM sensorgram, result in words. The gist of the method: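 Quartz crystal microbalance. Recombinant human survivin (40 μg/mL) amide-coupled to the gold electrode of the sensor chip, with the chip soaked in buffer. 8 μL aliquots of test peptide solutions (10–256 μmol L⁻¹ as injected) added sequentially to the cuvette. Frequency change monitored over time. Kd derived by kinetic analysis using a one-binding-site model.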

Assay [2] deals with human serum albumin (HSA). Kind of assay: QCM response to human serum albumin-immobilized sensor chip. It is filed as binding. As to conditions: QCM sensorgram, result in words. The gist of the method:
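Quartz crystal microbalance run with an HSA-immobilized sensor chip. Test compound added to the cuvette in successive portions, giving overall cuvette concentrations that start at 1 and 10 nmol L⁻¹. Frequency change recorded over time as the binding response.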

The next assay relates to MCF‐10A cells. Kind of assay: Cell proliferation assay. Type of assay: cell-based, human. Particulars: MTT, 1, 10 or 100 µmol L^−1, 48 h. In short, it runs like this: (§1)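 Cells treated 48 h with test compound at 1, 10 or 100 µmol L⁻¹, or with 1% DMSO solvent alone. Culture media: MIA PaCa-2 in low-glucose DMEM with 10% FBS; MCF-10A in DMEM/F-12 with 5% horse serum, EGF, insulin and hydrocortisone. MTT added for 4 h, then cells lysed in DMSO. OD read at 570 nm (650 nm correction). Viability expressed relative to DMSO-treated cells (100%). Mean ± SD, n = 5–6; Kruskal-Wallis test with Dunn's post hoc test.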

In assay [3] the test system is survivin in MDA‐MB‐231 cells. The assay is described as follows: Western blot of survivin protein expression, MDA-MB-231. Type of assay: cell-based, human. As to conditions: 10 or 40 μmol L^−1, 48 h, vs vehicle control, n = 3.
For assay [4], the system named is survivin in MIA PaCa‐2 cells. The assay is described as follows: Western blot of survivin protein expression, MIA PaCa-2. It is filed as cell-based, human. As to conditions: 40 µmol L^−1, 48 h, P = .366, without statistical significance, n = 3. In general terms: In western blotting, separated proteins are transferred to a membrane and probed.
The test system of assay [5] is cleaved caspase‐3 in MIA PaCa‐2 cells. Kind of assay: Western blot of cleaved caspase-3, MIA PaCa-2. As to conditions: even at 10 µmol L^−1, 48 h, vs untreated cells, n = 3. It is filed as cell-based, human.
Assay [6] concerns MIA PaCa‐2 cells. The assay is described as follows: Flow cytometry, annexin V-FITC/PI apoptosis. It is filed as cell-based, human. Particulars: n = 3. On the technique in general: Flow cytometry measures light scatter and fluorescence of single cells or particles in a stream.
The subject of a further assay is MDA‐MB‐231 cells. The assay is described as follows: Cell proliferation assay. Type of assay: cell-based, human. Particulars: MTT, different concentrations, 48 h.
Assay [7] deals with MIA PaCa‐2 cells. Kind of assay: Cell proliferation assay. It is filed as cell-based, human. As to conditions: MTT, different concentrations, 48 h. In short, it runs like this:
as §1

In assay [8] the target is T1, recombinant human survivin (human, UniProt O15392). Kind of assay: quartz crystal microbalance.
T1 sequence (O15392 whole entry): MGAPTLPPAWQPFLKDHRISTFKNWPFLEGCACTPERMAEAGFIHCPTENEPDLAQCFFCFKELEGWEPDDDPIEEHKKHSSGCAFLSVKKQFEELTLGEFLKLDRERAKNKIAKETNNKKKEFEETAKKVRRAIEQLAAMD
Assay [9] deals with T1, recombinant human survivin. The assay is described as follows: quartz crystal microbalance. This is another data set of the same source.

Read-outs that look alike come from different tables or passages of the source. No end group written: not given here. Some results are limits rather than exact numbers.

recombinant human survivin (Homo sapiens, UniProt O15392), sequence (O15392 whole entry): as above

For `CSCC[C@H](NC(=O)[C@H](CC(C)C)NC(=O)[C@H](CCCCN)NC(=O)[C@H](CCC(N)=O)NC(=O)[C@H](CC(=O)O)NC(=O)CCCCCNC(=O)[C@@H](CCCNC(=N)N)NC(=O)[C@@H](CCCNC(=N)N)NC(=O)[C@@H](CCCNC(=N)N)NC(=O)[C@@H](CCCNC(=N)N)NC(=O)[C@@H](CCCNC(=N)N)NC(=O)[C@@H](CCCNC(=N)N)NC(=O)[C@@H](CCCNC(=N)N)NC(=O)[C@@H](CCCNC(=N)N)NC(=O)[C@@H](CCCNC(=N)N)NC(C)=O)C(=O)N[C@@H](CCC(=O)O)C(=O)N[C@@H](Cc1ccccc1)C(N)=O` [r9‐INC16‐22], the “QCM response to survivin-immobilized sensor chip” value in assay [1] is recorded as “strongly responded to survivin in a dose‐dependent manner”. The “QCM response to HSA-immobilized sensor chip” value in [2] is reported as “no significant response”. In addition, in the assay with MCF‐10A cells, the “antiproliferative effect on MCF‐10A cells (in words)” value is on record as “No marked antiproliferative effect”. Also, the “protein expression level of survivin in MDA‐MB‐231 cells” value in [3] is “Neither the treatment with r9‐INC16‐22 at a concentration of 10 μmol L^−1 nor at 40 μmol L^−1 showed any significant decrease”. Also, the “protein expression level of survivin in MIA PaCa‐2 cells” value in assay [4] was “apparently reduced the protein level”. In addition, the “expression of cleaved caspase‐3 in MIA PaCa‐2 cells” value in assay [5] is recorded as “significantly increased”. In addition, in the assay on MIA PaCa‐2 cells [6] (MIA PaCa‐2, 10 μmol L^−1, 24 h), the early apoptosis rate is given as 52.4%; the “late apoptosis and necrosis rate” value turned out to be 29.4%. Also, in the assay on MIA PaCa‐2 cells [6] (MIA PaCa‐2, 50 μmol L^−1, 24 h), the early apoptosis rate amounted to 49.6%; the “late apoptosis and necrosis rate” value came to 44.2%.

“Ac-rrrrrrrrr-ahx-QLDMFKE-NH2 [r9‐scINC16‐22]”: the “QCM response to survivin-immobilized sensor chip” value in [1] was “negligible response”. The “antiproliferative effect on MDA‐MB‐231 cells (in words)” value in the assay on MDA‐MB‐231 cells was “no significant antiproliferative effect”. Besides, in the assay on MIA PaCa‐2 cells [7], the “antiproliferative effect on MIA PaCa‐2 cells (in words)” value is given as “no significant antiproliferative effect”.

On to EEAERMFTR-NH2 [INC_(39-47)], for which the dissociation constant Kd in assay [8] is 135 nM.

B1: FITC-INC_(16-22) (peptide)
peptide: DQKLMEF
HELM: PEPTIDE1{[O=C1OC2(c3ccc(O)cc3Oc3cc(O)ccc32)c2ccc(NC(=S)[*:2])cc21].[O=C(CCCCCN[*:1])[*:2]].D.Q.K.L.M.E.F.[am]}$$$$V2.0
SMILES: CSCC[C@H](NC(=O)[C@H](CC(C)C)NC(=O)[C@H](CCCCN)NC(=O)[C@H](CCC(N)=O)NC(=O)[C@H](CC(=O)O)NC(=O)CCCCCNC(=S)Nc1ccc2c(c1)C(=O)OC21c2ccc(O)cc2Oc2cc(O)ccc21)C(=O)N[C@@H](CCC(=O)O)C(=O)N[C@@H](Cc1ccccc1)C(N)=O
Consider B1, for which the Kd in assay [9] was determined as 66 nM.

On to QLDMFKE-NH2 [scINC_(16-22)], for which the equilibrium dissociation constant (Kd) in assay [9] was more than 300 nM.

Consider LVWLEEIQ-NH2 [INC_(31-38)], for which the Kd in assay [8] was found to be 108 nM.

Turning to DQKLMEF-NH2 [INC_(16-22)], the dissociation constant Kd in assay [8] is 91.4 nM.

Turning to GPIHLLEL-NH2 [INC_(7-14)], the Kd in assay [8] amounted to 214 nM.

As for LCNMDNKD-NH2 [INC_(23-30)], the Kd in assay [8] was 117 nM.

Take DQKLMEFLCNMDNKDLVWL-NH2 [INC_(16-34)]: the dissociation constant Kd in [9] turned out to be 160 nM.

CDQKLMEF-NH2 [INC_(15-22)]: in assay [9], the Kd worked out at 248 nM.

As for DNKDLVWL-NH2 [INC_(27-34)], the Kd in assay [8] is 255 nM.

As usually defined, the Kd is the concentration at which binding is half-saturated.
